The nature of test [1]: OD615 S. cerevisiae growth inhibition, permissive medium, pilot counter-assay, permissive growth control for S. cerevisiae lifespan shortening project (AID 705;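 active means growth inhibition above 25% in both replicates, a cutoff set 3 SD above the mean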). The following applies: OD615, 24 h, at 10 µM, hits give high values. An outline of the steps: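 System: engineered DeaD yeast; Medium: permissive raffinose/galactose medium; Compound dosing: 10 µM single dose, 0.25% DMSO; Incubation: 4 h cell pre-growth, 24 h exposure at 30 °C; Technique: OD at 615 nm; Evaluation: growth inhibition from lowered OD615 after 24 h.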

Test [2] can be described thus: Restrictive medium S. cerevisiae growth inhibition, OD615, pilot screen of yeast lifespan reduction project, restrictive growth control (AID 706;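 active means growth inhibition above a set limit, 3 SD over mean compound inhibition, in both replicates, cut at about 43% in these data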;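 further: modified DeaD lifespan yeast strain shifted to restrictive glucose medium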). The following applies: OD615, 48 h, at 10 µM, hits give high values. An outline of the steps: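 Material: modified S. cerevisiae; buffer or medium: CSMM-D glucose medium; doses: one concentration, 10 µM final, 0.25% DMSO; incubation: 48 h compound exposure at 30 °C; detection: optical density at 615 nm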

Test [3] can be described thus: viability gain of MRP-1-high H69AR cells under doxorubicin, pilot screen, MRP-1 activator project, CellTiter-Glo, duplicate (AID 807;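 active means viability increase at or above a cutoff of the median across tested compounds plus 3 SD, cut at about 8.5% in these data, passing the limit was not always enough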;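 further: compound pretreatment 18-22 h then 72 h combined with doxorubicin; 0% = doxorubicin alone and 100% = vehicle without doxorubicin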). The following applies: H69AR viability with doxorubicin, CellTiter-Glo luminescence; at 10 µM; hits give high values.
The nature of test [4]: growth suppression of beta-catenin knockout HCT116, pilot screen, human colon tumor cells (AID 823;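 active means cell viability at or below a set limit in both duplicate runs, the limit being the all-compound median minus 4 SD, cut at about 23% in these data, passing the limit was not always enough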;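 further: 0% = wells killed by 20 µM Hyamine and 100% = untreated DMSO cell wells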). The settings on record: CellTiter-Glo, 60 h, at 10 µM, hits give low values.
Test [5] in a line: growth suppression of PTEN-deleted HCT116, pilot screen, cell-based, HCT116 clonal line, CellTiter-Glo (AID 824).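 Further: 0% = 20 µM Hyamine control and 100% = vehicle cell control.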 The settings on record: 60 h, at 10 µM, hits give low values.
Test [6] can be described thus: inhibitors of the yeast RAM network, pilot screen, dse1pr::URA3 reporter, 5-FOA selection (AID 869;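 active means inhibition over a set limit, the all-compound mean plus 3 SD, in both replicate runs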;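 further: 0% = DMSO wells with no growth and 100% = 10 µM 1-NA-PP1 with full growth; RAM network block rescues cells from 5-FOA so hits raise OD615 growth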). The settings on record: S. cerevisiae dse1pr::URA3 5-FOA growth, OD615, 2 d; at 10 µM; hits give high values; strain carries analog-sensitive mutant Cbk1 kinase.
The nature of test [7]: RAM signaling pathway blockade in yeast – S. cerevisiae, Pdr1DBD-CYC8 efflux-inhibited sensitized strain, primary screen (AID 1298;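 active means RAM network inhibition above 8.4% in each of two replicates, 3 SD over the compound average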;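 further: 0% = DMSO untreated cells without growth and 100% = 10 µM 1-NA-PP1 full growth; higher means more yeast growth rescued from 5-FOA killing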). The settings on record: S. cerevisiae cbk1-as DSE1-URA3 strain, 5-FOA growth OD615, 2 d; at 50 µM; hits give high values.

The structures appear in SMILES notation. Values without a mark were called inactive. Results filed as inconclusive are left out. Calls of active or inactive are those of the source.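 How the source made its calls, unless noted: active means viability at or below 27.92% in each of two runs, the all-compound median minus 4 SD; inconclusive means no clear call, values can overlap the other calls; inactive means the rest.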

With `CCn1c(=O)cc(O)c2ccccc21`, the growth inhibition in test [1] was 1.77%; in test [2] it was -10.1%. Besides, the viability increase in test [3] was -1.68%. Besides, the figures for the viability in test [4] and in test [5] were 99% and 94%, respectively. Also, the inhibition in test [6] was 2.01%. In test [7], the RAM network inhibition was 1.28%.

Take `CCCc1c(C(=O)OCC)[nH]c2c1C(=O)CCC2`: the growth inhibition is 1.82% in test [1] and 2.14% in test [2]. For the same compound, the viability increase in test [3] was -2.07%. Also, the viability in test [4] was 107%; in test [5] it was 95.3%. For the same compound, in test [6], the inhibition is 1.46%. In addition, the RAM network inhibition in test [7] was 2.61%.

As to `CCc1ccccc1NC1c2ccccc2C(=O)N1c1cc(C)ccn1` (stereo unspecified), the growth inhibition in test [1] was -12.1%; in test [2] it was -4.82%. Moreover, the viability increase in test [3] is -1.63%. Further, the viability is 99.1% in test [4] and 101% in test [5]. The inhibition in test [6] is 1.82%. Also, the RAM network inhibition in test [7] is 11.4%.

As for `O=C(CN(C1CCCCC1)S(=O)(=O)c1ccc(F)cc1)NCCCO`, the values for the growth inhibition in test [1] and in test [2] were -6.21% and 2.23%, respectively. Further, in test [3], the viability increase was -0.51%. Moreover, the viability was 103% in test [4] and 98.1% in test [5]. Besides, the inhibition in test [6] is 1.75%. Moreover, the RAM network inhibition in test [7] was 1.27%.

`CCN(CC)S(=O)(=O)c1ccc(Cl)c(C(=O)NC2CCCC2)c1`: the growth inhibition is -6.5% in test [1] and -7.35% in test [2]. Besides, the viability increase in test [3] is 0.17%. For the same compound, the viability is 92.9% in test [4] and 97.1% in test [5]. The inhibition in test [6] is 0.145%. In addition, in test [7], the RAM network inhibition is 3.38%.

Consider `Cc1nn(-c2ccccc2)c(C)c1NC(=O)Cc1cccs1`, for which the growth inhibition in test [1] is -10.7%; in test [2], -4.28%. For the same compound, the viability increase in test [3] was -2.07%. For the same compound, the viability in test [4] is 95.2%; in test [5], 92.1%. In test [6], the inhibition was 1.18%. For the same compound, in test [7], the RAM network inhibition is 1.1%.

For `CCCC1(C(=O)O)NC(c2cccc(OC)c2O)C2C(=O)N(c3ccccc3)C(=O)C21` (stereo unspecified), the results for the growth inhibition in test [1] and in test [2] were -0.085% and -4.29%, respectively. The viability increase in test [3] is -0.36%. The values for the viability in test [4] and in test [5] were 96.4% and 97.4%, respectively. For the same compound, the inhibition in test [6] is 0.49%. Also, the RAM network inhibition in test [7] is -0.78%.

Turning to `O=C(CCN1CCN(CCO)CC1)Nc1ccc(F)c(F)c1`, the growth inhibition in test [1] was -1.65%; in test [2], -3.58%. In addition, the viability increase in test [3] was -2.29%. The viability is 104% in test [4] and 101% in test [5]. Further, the inhibition in test [6] was 0.265%. Further, the RAM network inhibition in test [7] was 2.01%.

As to `O=C1CCCC/C1=C\Nc1ccc(Cl)cn1`, the growth inhibition in test [1] was -4.26%; in test [2], 1.26%. In test [3], the viability increase was 1.58%. The viability in test [4] is 98.1%; in test [5], 95%. In addition, in test [6], the inhibition was 2.25%. Besides, the RAM network inhibition in test [7] was -1.13%.

Consider `COc1ccccc1NC(=O)c1ccc(S(=O)(=O)N(C)C)cc1`, for which the growth inhibition is 0.34% in test [1] and 6.62% in test [2]. The viability increase in test [3] was -0.55%. Further, the viability in test [4] is 108%; in test [5], 105%. Moreover, in test [6], the inhibition was 2.33%. Moreover, the RAM network inhibition in test [7] was -1.21%.

With `COc1ccc(OC)c(CCNC(=O)Cn2sc3nc(C)cc(C)c3c2=O)c1`, the figures for the growth inhibition in test [1] and in test [2] were 18.3% and 70.4% (active), respectively. In addition, the viability increase in test [3] was -8.04%. Moreover, the viability in test [4] was 2.27% (active); in test [5], 4.4% (active). Moreover, in test [6], the inhibition was 1.38%. In addition, in test [7], the RAM network inhibition is 11.3%.

In the case of `CCN(CC)S(=O)(=O)c1ccc(C(=O)Nc2ccc(OCC(=O)N3CCOCC3)cc2)cc1`, the results for the growth inhibition in test [1] and in test [2] were -6% and -11%, respectively. For the same compound, in test [3], the viability increase was 0.35%. In addition, the viability in test [4] is 86.6%; in test [5] it was 95.4%. Also, the inhibition in test [6] was 0.185%. Also, the RAM network inhibition in test [7] was 4.45%.

For the compound `CCOC(=O)c1ccccc1NC(=O)CC1SC(=NC)N(C)C1=O` (stereo unspecified), the growth inhibition in test [1] is -10.3%; in test [2] it was -22.9%. In test [3], the viability increase is -2%. Further, the values for the viability in test [4] and in test [5] were 102% and 96.2%, respectively. Also, the inhibition in test [6] is 2.04%. In test [7], the RAM network inhibition is 4.34%.

On to `O=C(CC1NCCNC1=O)OCCCc1ccccc1` (stereo unspecified), for which the values for the growth inhibition in test [1] and in test [2] were -0.955% and -2.82%, respectively. In test [3], the viability increase is 0.07%. Moreover, the viability in test [4] is 99.1%; in test [5], 99.9%. Further, the inhibition in test [6] is 1.09%. The RAM network inhibition in test [7] was 5.29%.

For `CCc1nnc(NC(=O)CSc2nccn2-c2cc(C)cc(C)c2)s1`, the growth inhibition in test [1] is 3.21%; in test [2], 23%. Besides, the viability increase in test [3] is -6.31%. For the same compound, the viability in test [4] is 86.2%; in test [5], 75.8%. In addition, in test [6], the inhibition is 0.195%. The RAM network inhibition in test [7] was -1.37%.

As for `Cc1onc(-c2ccccc2Cl)c1C(=O)Nc1nnc(-c2ccc(F)cc2)s1`, the values for the growth inhibition in test [1] and in test [2] were -16.7% and -1.93%, respectively. In test [3], the viability increase was 2.9%. Also, the viability in test [4] was 98.5%; in test [5] it was 90.5%. The inhibition in test [6] is 2.51%. For the same compound, in test [7], the RAM network inhibition was 5.79%.

Take `CC(C)C(=O)Nc1nnc(-c2ccccc2)o1`: the growth inhibition is -5.24% in test [1] and -0.51% in test [2]. In addition, in test [3], the viability increase was -2.2%. Also, the viability was 102% in test [4] and 101% in test [5]. Moreover, the inhibition in test [6] was 0.64%. In addition, in test [7], the RAM network inhibition was -0.68%.

For `COc1ccccc1NC(=O)c1cccc(S(=O)(=O)N2CCOCC2)c1`, the values for the growth inhibition in test [1] and in test [2] were 7.87% and 0.14%, respectively. Besides, the viability increase in test [3] was -0.79%. The figures for the viability in test [4] and in test [5] were 103% and 96.7%, respectively. Moreover, in test [6], the inhibition is 2.99%. Moreover, the RAM network inhibition in test [7] was 0.68%.

These data come from PubChem BioAssay.
